Broadly, the IC50 is the point on the concentration scale where inhibition reaches its midpoint. By MBC is commonly meant the smallest concentration meeting the test's criterion for killing.

The results in this text go back to ChEMBL document CHEMBL4229550, “An antimycobacterial pleuromutilin analogue effective against dormant bacilli” (Bioorg Med Chem, 2018).

Values after ≈ are worked out from the molar mass of the structure shown. Active and inactive are the calls of the source. Bounds are passed on as bounds.

One data set concerns Vero. The data set is described as follows: Cytotoxicity against African green monkey Vero cells assessed as reduction in cell viability after 72 hrs by MTT assay. To be noted: Chlorocebus sabaeus. The class given is cell-based. Summed up:
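Vero cells were grown in complete EMEM with 10% FBS and exposed for 72 h to 0.78–200 µg/mL. The medium was then swapped for phenol-red-free EMEM and MTT was added. Formazan absorbance was read at 570 nm to give IC50.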
In general terms: Tetrazolium dyes change colour on reduction, which living cells bring about.

In data set [1] the test system is Mycobacterium tuberculosis. Briefly: Antibacterial activity against Mycobacterium tuberculosis Erdman infected in Balb/c mouse assessed as reduction in bacterial load in lungs at 2.5 mg/kg, po for 3 weeks starting from 10 days post infection measured on day 21 post infection. The class given is functional, Erdman = ATCC 35801. The procedure, abridged:
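Female BALB/c mice, 7–8 weeks old, are aerosol-infected with Mtb Erdman. From day 10 they receive oral gavage in water for three weeks, in groups of 5. Lungs and spleens are harvested at day 21 post-infection and plated for CFU. Efficacy is the log10 reduction in lung burden versus untreated (vehicle) controls.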

Data set [2] deals with Mycobacterium tuberculosis. Briefly: Bactericidal activity against non-replicating Mycobacterium tuberculosis CDC1551 expressing tdTomato infected in mouse J774A.1 cells at 2 times MIC up to 72 hrs by UV-Visible spectroscopic method. The format is functional, organism-based. The procedure, abridged: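 J774A.1 macrophages are seeded at […] cells/well in DMEM and incubated overnight at 37 °C. They are infected with saline-washed Mtb CDC1551-tdTomato (10^6 bacteria, MOI ≈10), and extracellular bacteria are washed off with PBS. Treatment is at 2×MIC, with fluorescence emission read at 581 nm at 24, 48, 72 and 96 h. Survivors are confirmed by serial dilution and plating on 7H11.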

Data set [3] relates to Mycobacterium tuberculosis. Briefly: Bactericidal activity against replicating Mycobacterium tuberculosis H37Rv incubated for 15 days under aerobic condition by MABA. The class given is functional. The note with it: 360 h. Summed up: (§1)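 Mtb H37Rv grown in 7H9/OADC at 37 °C with shaking to OD600 0.5. The 0.5-OD culture is exposed aerobically to serial dilutions for 15 days at 37 °C. Resazurin (0.02% stock) is then added for 4 h at 37 °C with shaking.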

Data set [4] relates to Mycobacterium tuberculosis. Briefly: Antibacterial activity against replicating Mycobacterium tuberculosis H37Rv incubated for 15 days under aerobic condition by MABA. The format is functional. The note with it: 360 h, read-out: MIC100. The procedure, abridged:
as §1

Data set [5] in a line: Selectivity index, ratio of IC50 for African green monkey Vero cells to MIC100 for replicating Mycobacterium tuberculosis H37Rv by MABA. The format is toxicity. The note with it: read-out: Selectivity Index. The procedure, abridged:
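Vero cells are cultured in EMEM with 10% FBS and exposed for 72 h to 0.78–200 µg/mL. Medium is switched to phenol-red-free EMEM, MTT is added, and formazan is read at 570 nm to give IC50. The selectivity index is Vero IC50 divided by the MABA MIC.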
On the technique in general: Resazurin is reduced to fluorescent resorufin, in cell work by metabolically active cells.

Regarding `NNC(=O)c1ccncc1` [ISONIAZID], the IC50 with Vero is > 200 µg/mL. Besides, the “log(activity)” value in data set [1] is reported as 4.22. For the same compound, the outcome in data set [2] was inactive. Also, in data set [3], the MBC was 0.57 µg/mL (≈ 4.16 µM). In data set [4], the MIC fell in the range of 0.04 to 0.1 µg/mL (≈ 0.292 to 0.729 µM). Also, the selectivity ratio in data set [5] was > 2000.
